Here are results for 30 compounds from PubChem BioAssay.

The nature of assay [1]: nonspecific flux increase, KCNQ1-free cells – parental CHO cells, counter-screen for KCNQ1 potentiator project (AID 493006;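 active = duplicate-averaged activation above buffer control mean plus 5 SD of those controls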). The conditions noted are these: parental CHO-K1 cells, FluxOR thallium flux, at 10 µM; active compounds read high. In outline:
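Test system: parental CHO-K1 cells, FluxOR dye-loaded / Probe or stimulus: potassium plus thallium depolarizing stimulus, 5x stock 12.5 mM K2SO4, Tl2SO4 / Timing: overnight 37 °C plating, 90 min dye, 20 min dark compound / Measured by: kinetic thallium-flux fluorescence / Read-out: max-minus-min fluorescence over baseline, percent of buffer-to-R-L3 span / Benchmarks: buffer and R-L3 controls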

The target in assay [2] is Potassium voltage-gated channel subfamily KQT member 1 (Homo sapiens) (UniProt P51787). Briefly: enhancement of KCNQ1 channel thallium flux – FluxOR thallium flux, CHO cells, duplicates, confirmation (AID 493007).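 For outcome: cells depolarized by a potassium plus thallium sulfate stimulus after compound.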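 For potentiation: 0% = buffer-only wells and 100% = R-L3 activator control.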 The settings on record: KCNQ1 cell line, FluxOR thallium flux fluorescence, at 10 µM; active compounds read high, % of reference activator effect, buffer zero. An outline of the steps:
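Assay system: CHO cells carrying KCNQ1 | Controls: Buffer and R-L3 controls | Schedule: FluxOR dye loading 90 min, compound exposure 20 min, room temperature | Read-out: Baseline-normalized fluorescence change, percent of buffer-to-R-L3 range | Replicates: Each compound tested in duplicate | Technique: Kinetic thallium influx fluorescence with FluxOR dye, 10 s baseline, 110 s post-stimulus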

The target of assay [3] is Potassium voltage-gated channel subfamily KQT member 2 (Rattus norvegicus) (UniProt O88943). As to the kind of experiment: KCNQ2 thallium flux enhancement – KCNQ2-CHO-K1 cells, selectivity assay for KCNQ1 potentiator project (AID 493009;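 active = mean duplicate potentiation above the buffer control mean plus 5 SD of buffer wells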;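 note: assay conditions were tuned for KCNQ1 rather than KCNQ2 modulators; signal is max minus min fluorescence divided by baseline after thallium stimulus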). The settings on record: FluxOR thallium flux fluorescence, at 10 µM; active compounds read high, scaled: buffer 0, activator control 100.
Assay [4] has as its target Potassium voltage-gated channel subfamily KQT member 1 (Homo sapiens) (UniProt P51787). Briefly: KCNQ1 activators by electrophysiology – IonWorks patch clamp, KCNQ1-CHO cells, orthogonal assay for KCNQ1 potentiator project, confirmation (AID 493184;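 active = current rise at least 3 SD above the untreated control mean in each of two repeat wells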;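 for current potentiation: percent change of the same well's current before compound addition so 0% = no change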). The settings on record: automated patch clamp current, at 10 µM; active compounds read high. An outline of the steps:
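Material: KCNQ1-expressing CHO cells; doses: 10 µM final, single point; probe or stimulus: voltage step from -90 mV holding to +40 mV, 2,000 ms; signal: automated voltage clamp, amphotericin B perforated patch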
In general terms: Patch clamp records ionic current or voltage across a cell membrane.

Activity calls are given as the source filed them.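 Rule for the calls, unless noted: active = potentiation averaged over duplicate wells exceeding buffer-only control mean by more than 3 SD; inactive = the rest.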

Sequence of Potassium voltage-gated channel subfamily KQT member 2 (Rattus norvegicus) (O88943 whole entry, looked up): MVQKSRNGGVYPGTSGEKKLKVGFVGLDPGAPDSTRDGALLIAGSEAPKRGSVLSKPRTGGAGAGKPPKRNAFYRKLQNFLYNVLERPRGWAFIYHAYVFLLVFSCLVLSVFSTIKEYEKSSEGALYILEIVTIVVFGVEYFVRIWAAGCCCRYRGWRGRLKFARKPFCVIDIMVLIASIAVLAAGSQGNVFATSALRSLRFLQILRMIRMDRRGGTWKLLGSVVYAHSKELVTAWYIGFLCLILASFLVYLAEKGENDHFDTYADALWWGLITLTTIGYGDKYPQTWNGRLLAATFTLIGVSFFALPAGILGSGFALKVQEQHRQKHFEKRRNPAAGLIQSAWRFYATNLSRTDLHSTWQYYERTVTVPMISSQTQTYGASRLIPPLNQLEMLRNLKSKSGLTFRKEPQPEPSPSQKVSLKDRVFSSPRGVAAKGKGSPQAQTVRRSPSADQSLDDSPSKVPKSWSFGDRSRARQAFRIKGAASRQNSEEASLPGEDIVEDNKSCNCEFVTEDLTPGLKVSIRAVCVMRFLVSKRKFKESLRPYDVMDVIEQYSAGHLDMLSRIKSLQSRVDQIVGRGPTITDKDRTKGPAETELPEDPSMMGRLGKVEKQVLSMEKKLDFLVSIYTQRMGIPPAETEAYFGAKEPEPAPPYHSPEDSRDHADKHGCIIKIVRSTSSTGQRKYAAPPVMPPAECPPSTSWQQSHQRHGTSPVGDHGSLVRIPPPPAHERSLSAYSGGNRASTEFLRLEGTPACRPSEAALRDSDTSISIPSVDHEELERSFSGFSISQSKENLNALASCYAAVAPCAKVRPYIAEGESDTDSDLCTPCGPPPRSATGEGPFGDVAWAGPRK
Sequence of Potassium voltage-gated channel subfamily KQT member 1 (Homo sapiens) (P51787 whole entry, looked up): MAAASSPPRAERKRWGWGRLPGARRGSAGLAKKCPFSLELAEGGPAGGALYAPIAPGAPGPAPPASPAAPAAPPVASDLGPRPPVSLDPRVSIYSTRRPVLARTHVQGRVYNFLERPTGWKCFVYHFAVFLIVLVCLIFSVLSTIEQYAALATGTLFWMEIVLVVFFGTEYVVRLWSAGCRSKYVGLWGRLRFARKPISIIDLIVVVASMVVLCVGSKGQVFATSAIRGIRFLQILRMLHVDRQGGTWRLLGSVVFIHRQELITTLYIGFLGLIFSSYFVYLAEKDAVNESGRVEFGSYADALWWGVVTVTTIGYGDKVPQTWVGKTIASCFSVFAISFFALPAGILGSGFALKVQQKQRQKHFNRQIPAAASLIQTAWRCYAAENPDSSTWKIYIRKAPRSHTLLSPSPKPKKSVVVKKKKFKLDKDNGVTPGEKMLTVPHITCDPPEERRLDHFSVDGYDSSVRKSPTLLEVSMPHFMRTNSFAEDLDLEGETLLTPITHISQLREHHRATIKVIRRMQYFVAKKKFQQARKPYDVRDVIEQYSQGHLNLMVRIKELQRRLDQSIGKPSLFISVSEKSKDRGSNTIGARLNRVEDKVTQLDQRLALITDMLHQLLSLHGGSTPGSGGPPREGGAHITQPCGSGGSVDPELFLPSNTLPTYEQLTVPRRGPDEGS

For `COc1ccccc1C(=O)NNC(=O)C(=O)Nc1ccc(C)c(Cl)c1`, the activation in assay [1] is 552% (active). For the same compound, the potentiation in assay [2] was 235% (active); in assay [3], 512% (active). Also, the outcome in assay [4] was inactive.
In the same order, the values of `Cc1onc(-c2ccccc2)c1C(=O)NC(=S)Nc1sc2c(c1C#N)CCC(C)C2` (stereo not given) are 145% (active), 28% (active), 142% (active) and “inactive”.
With `COc1ccc(-c2csc(NC(=O)C3=NN(c4ccccc4)C(=O)CC3)n2)cc1`, the result in assay [1] and in assay [3] was inactive. The potentiation in assay [2] is 146% (active). Also, the current potentiation in assay [4] was 101% (active).
Take `CCOC(=O)Nc1ccc2c(c1)N(CCCN(C)C)c1ccccc1CC2`: the result in assay [1], in assay [2], in assay [3] and in assay [4] was inactive.
In the case of `N#C/C(=C\c1ccc(-c2ccccc2Cl)o1)C(=O)Nc1nc2ccccc2s1`, the outcome in assay [1], in assay [2], in assay [3] and in assay [4] was inactive.
In the case of `S=C(Nc1ccc(Br)cc1)N1CCn2cccc2C1c1cccnc1` (stereo not given), the result in assay [1], in assay [2], in assay [3] and in assay [4] was inactive.
Regarding `COc1ccc(NC(=O)CC2C(=O)N(c3ccc(Cl)cc3)C(=S)N2NC(=O)c2cccc(F)c2)cc1` (stereo not given), the result in assay [1], in assay [2], in assay [3] and in assay [4] was inactive.
Regarding `O=C(NN1C(=O)C2C(c3ccccc3)C=CC(c3ccccc3)C2C1=O)c1ccncc1` (stereo not given), the activation in assay [1] is 176% (active). Also, the potentiation was 18% (active) in assay [2] and 152% (active) in assay [3]. Also, the outcome in assay [4] was inactive.
Take `O=C(O)c1ccccc1C(=O)NNc1ccc(Cl)cc1`: the outcome in assay [1], in assay [2], in assay [3] and in assay [4] was inactive.
Take `CC1(C)Cc2c(sc(/N=C/N3CCCCCC3)c2C#N)C(C)(C)N1`: the result in assay [1], in assay [2], in assay [3] and in assay [4] was inactive.
In the case of `C=CCn1c(=S)[nH]c2nc3c(cc2c1=O)CCCC3`, the result in assay [1] and in assay [4] was inactive. Moreover, the results for the potentiation in assay [2] and in assay [3] were 34% (active) and 152% (active), respectively.
On to `CCC1(c2ccccc2)NC(=S)N(c2ccc(C)c(C)c2)N1` (stereo not given), for which, in assay [1], the activation is 542% (active). Further, the potentiation in assay [2] was 271% (active); in assay [3] it was 572% (active). In addition, the result in assay [4] was inactive.
On to `Fc1ccccc1C(c1nnnn1C1CCCC1)N1CCN(Cc2ccccc2)CC1` (stereo not given), for which the result in assay [1], in assay [2], in assay [3] and in assay [4] was inactive.
Consider `O=c1c2ccc(Cl)cc2[nH]c(=S)n1CCC1=CCCCC1`, for which the activation in assay [1] was 156% (active). Moreover, the potentiation is 48.5% (active) in assay [2] and 166% (active) in assay [3]. In addition, the result in assay [4] was inactive.
With `CC/C(=N\NC(=S)Nc1cccc(C)c1)c1ccccc1`, the outcome in assay [1] and in assay [4] was inactive. Moreover, the potentiation in assay [2] was 104% (active); in assay [3], 216% (active).
For `O=C(NC(=S)Nc1ccc(C(F)(F)F)cc1)c1csnn1`, in assay [1], the activation was 590% (active). For the same compound, the potentiation is 269% (active) in assay [2] and 555% (active) in assay [3]. Besides, in assay [4], the result was inactive.
For `O=S1(=O)Nc2c(ccc3cccnc23)-c2ccccc21`, the outcome in assay [1] and in assay [4] was inactive. Also, the potentiation in assay [2] was 21% (active); in assay [3], 154% (active).
Turning to `N#C/C(=C/c1cn(-c2ccccc2)nc1-c1cccc(S(=O)(=O)N2CCOCC2)c1)C(=O)NCc1ccco1`, the outcome in assay [1], in assay [2], in assay [3] and in assay [4] was inactive.
In the case of `c1ccc2c(c1)OCC(CNc1ncnc3nc[nH]c13)O2` (stereo not given), the activation in assay [1] was 227% (active). Also, the figures for the potentiation in assay [2] and in assay [3] were 46% (active) and 194% (active), respectively. Also, the result in assay [4] was inactive.
For `Cc1ccccc1OCC(=O)N=Nc1c(O)n(C)c2ccccc12`, in that order: 188% (active), 42% (active), 188% (active) and “inactive”.
Consider `Cc1ccccc1-c1nc(Cc2ccc(Cl)cc2)no1`, for which the result in assay [1], in assay [2], in assay [3] and in assay [4] was inactive.
As for `O=C(N/N=C/c1ccccn1)c1cc(-c2ccc(Br)cc2)nc2ccccc12`, the activation in assay [1] was 142% (active). The potentiation in assay [2] was 51.5% (active); in assay [3], 174% (active). Also, in assay [4], the result was inactive.
`CCCCCCCC/C=C\CCCCCCCC(=O)O`: in assay [1], the activation was 143% (active). Besides, the potentiation in assay [2] is 51% (active). The outcome in assay [3] and in assay [4] was inactive.
On to `CCn1c(O)c(N=NC2=NC(=O)CS2)c2ccccc21`, for which the outcome in assay [1], in assay [2] and in assay [4] was inactive. In assay [3], the potentiation is 145% (active).
For the compound `CCCCOC(=S)NC(=O)c1sc2ccccc2c1Cl`, the activation in assay [1] is 448% (active). Also, the potentiation is 206% (active) in assay [2] and 365% (active) in assay [3]. The result in assay [4] was inactive.
Turning to `CC1(C)N=C(N)NC(Nc2cccc(Br)c2)=N1`, the outcome in assay [1], in assay [2], in assay [3] and in assay [4] was inactive.
On to `O=C(CCn1c(=O)sc2ccccc21)NCc1ccco1`, for which the outcome in assay [1], in assay [2], in assay [3] and in assay [4] was inactive.
`COc1cccc(CNC(=O)C2CCN(S(=O)(=O)c3ccc(-n4cnnn4)cc3)CC2)c1`: the result in assay [1], in assay [2], in assay [3] and in assay [4] was inactive.
As for `CC(C)C1=NN(C(=O)c2ccccc2)C(O)(C(C)(C)C)C1` (stereo not given), the result in assay [1], in assay [2], in assay [3] and in assay [4] was inactive.
For the compound `Nc1nc(C23CC4CC(CC(C4)C2)C3)cs1`, the outcome in assay [1], in assay [2] and in assay [4] was inactive. The potentiation in assay [3] is 168% (active).
